Compound activity as filed in PubChem BioAssay.
RGS4 pot: RGS4 potentiation or activation | HEK293 M3R/inducible RGS4, carbachol calcium flux Fluo4; active compounds read low | B-score at 10 µM | actives 0.92% (n = 310,000);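 active = B-score of the integrated calcium signal more than 4 SD below the library mean, with starting fluorescence not abnormally high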;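 note: negative B-score means reduced calcium response which marks RGS4 activation or potentiation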
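System – HEK293 FlpIn-TREx cells, stable M3R, doxycycline-inducible RGS4 · Reagent – ECmax carbachol challenge · Times – compound preincubation 20 min at room temperature before agonist · Technique – Fluo4 fluorescence kinetic imaging of calcium · Measure – B score of integrated Fluo4 ratio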
MrgX1 PAM: allosterically activates human MrgX1 receptor signaling. Q96LB2. MrgX1-HEK293, Fluo-4 calcium flux, FDSS; active compounds read high. B-score at 10 µM. actives 0.63% (n = 310,000). AID 588675;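 active = plate-corrected calcium response at least 3 library SD above typical, normal starting fluorescence, not activating the receptor alone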;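 note: compound read alongside a low EC10 to EC30 dose of BAM8-22 agonist; peak minus trough fluorescence over baseline measured at the second addition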
Target sequence (Q96LB2 whole entry, looked up): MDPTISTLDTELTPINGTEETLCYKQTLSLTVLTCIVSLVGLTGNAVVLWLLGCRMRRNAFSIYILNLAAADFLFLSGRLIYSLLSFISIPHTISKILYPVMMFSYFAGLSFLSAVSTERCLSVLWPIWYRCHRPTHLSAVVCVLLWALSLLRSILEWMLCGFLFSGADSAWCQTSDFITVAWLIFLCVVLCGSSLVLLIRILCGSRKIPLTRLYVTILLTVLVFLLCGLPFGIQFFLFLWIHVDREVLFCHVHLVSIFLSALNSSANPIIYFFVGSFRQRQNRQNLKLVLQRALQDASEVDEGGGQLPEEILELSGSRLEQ
RGS4 inh: inhibitors of human RGS4; AID 463165; actives 0.45% (n = 310,000); B-score at 10 µM; HEK293 M3R/RGS4 inducible, Fluo-4 calcium flux; active compounds read high; triggered by carbachol at its EC20; P49798;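 active = B-score, a plate-corrected calcium signal, over three deviations above library mean, with baseline fluorescence within five deviations of library mean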;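 note: RGS4 expression induced by doxycycline in cells with stable M3 receptor; B-score is computed from the integrated fluorescence ratio over baseline after carbachol; higher B-score means a larger calcium signal and so more RGS4 inhibition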
Target sequence (P49798 whole entry, looked up): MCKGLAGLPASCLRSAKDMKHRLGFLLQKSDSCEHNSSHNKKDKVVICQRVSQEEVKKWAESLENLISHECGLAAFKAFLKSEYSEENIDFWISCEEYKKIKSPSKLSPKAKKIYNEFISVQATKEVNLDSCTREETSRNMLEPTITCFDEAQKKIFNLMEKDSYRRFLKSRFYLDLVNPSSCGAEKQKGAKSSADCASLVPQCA
MrgX1 antagonist: human MrgX1 receptor antagonism, primary screen. B-score at 10 µM. MRGX1-HEK293 calcium flux, Fluo-4, BAM8-22 antagonism; active compounds read low. Q96LB2. AID 588676. actives 1.3% (n = 310,000);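 active = calcium-response B-score plate-corrected more than 3 library SD below zero, starting fluorescence within 5 deviations, no agonist response on first addition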;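 note: peak minus trough fluorescence over baseline after final BAM8-22 challenge near maximal dose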
MrgX1 ag: human MrgX1 receptor agonism, primary screen | actives 0.44% (n = 310,000) | AID 588627 | Q96LB2 | B-score at 10 µM | MrgX1-HEK293 cells, Fluo-4 calcium fluorescence, agonist mode; active compounds read high;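 active = calcium response B-score plate-corrected fluorescence ratio at least 3 library SD, with starting fluorescence B-score inside 5 SD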
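Material: HEK293 cells stably expressing human MrgX1 receptor | Quantity: 15,000 cells per well | Times: Cells plated overnight, dye loaded 0.5 h 37 °C, 0.5 h room temperature | Measured by: Kinetic Fluo-4 NW fluorescence of intracellular calcium | Control set: Positive and negative controls per plate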
MrgX1 ant reconf: reconfirmed antagonist of human MrgX1 receptor signaling; shares compounds with MrgX1 antagonist; MrgX1-HEK293, BAM8-22 calcium flux, Fluo-4; active compounds read low; remaining BAM8-22 calcium response % of control (active compounds read low), % at 10 µM; actives 19% (n = 2,300); AID 602420;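 active = remaining agonist calcium response no higher than 100% minus 3 SD of agonist-only control wells, with starting fluorescence near control levels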;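 note: agonist BAM8-22 given at a near maximal EC90 to ECmax level; peak minus minimum fluorescence divided by baseline after agonist addition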
HEK293 Ca flux: activity in parental HEK293 cells lacking MrgX1; shares compounds with MrgX1 antagonist; Fluo-4 calcium fluorescence, FDSS; fluorescence ratio F(max-min)/F0 at 10 µM; actives 2% (n = 4,000);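 active = duplicate-averaged calcium fluorescence ratio at least three times the standard deviation of buffer wells, a nonspecific response in parental cells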
HEK293 Ca counter: activity in parental HEK293 cells without MrgX1; actives 0.4% (n = 4,000); fluorescence ratio F(max-min)/F0 at 10 µM; shares compounds with MrgX1 antagonist; parental HEK293 calcium flux, Fluo-4 fluorescence ratio; active compounds read high; AID 624114;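 active = calcium fluorescence ratio, averaged over duplicates, at least 3 SD of the buffer-well ratio, meaning a nonspecific response in receptor-free cells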;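 note: untransfected parental HEK293 lacking MrgX1 used as counterscreen for MrgX1 allosteric activators; fluorescence change taken during the second addition on a kinetic imager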
HEK293 Ca cntr2: MrgX1 activator counter-screen hit in parental HEK293 cells; shares compounds with MrgX1 antagonist; Fluo-4 calcium fluorescence (FDSS); active compounds read high; fluorescence ratio F(max-min)/F0 at 10 µM; actives 8.7% (n = 4,000); AID 624115;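 active = calcium fluorescence ratio at least three times the spread of buffer wells, meaning a non-specific response in parental cells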
* hit, by the source's call; i = inactive; nt = no result shown. The list is not random: actives were taken first. Their share in the collection is about 3.5%.

SMILES	RGS4 pot	MrgX1 PAM	RGS4 inh	MrgX1 antagonist	MrgX1 ag	MrgX1 ant reconf	HEK293 Ca flux	HEK293 Ca counter	HEK293 Ca cntr2
COc1cc(/C=N/NC(=O)C(=O)NCC2CCCO2)cc(Cl)c1O (centres undefined)	i	i	i	i	i	nt	nt	nt	nt
COC(=O)c1ccc(C(=O)OC)c(NC(=O)COC(=O)c2ccccc2OC)c1	i	i	i	-6.7*	i	84%*	i	i	i
O=C(COc1ccccc1Cl)Nc1ccc2oc(=O)ccc2c1	i	i	i	i	i	nt	nt	nt	nt
CCOc1ccc(CN(CC)C(=O)Cc2c[nH]c3ccccc23)cc1OC	i	i	i	i	i	nt	nt	nt	nt
COCCN1C(=O)/C(=C/c2ccc(N3CCCC3)cc2)SC1=S	i	i	i	-12*	i	i	i	i	i
Cc1csc(Sc2nc3c(c(=O)[nH]c(=O)n3C)n2Cc2ccccc2Cl)n1	i	i	i	-8.8*	i	i	i	i	i
CN1CCN(Cc2nc3ccccc3c(=O)n2CC#N)CC1	i	i	i	-5.6*	i	i	i	i	i
CCOC(=O)C1=C(COC(=O)C2CC(=O)N(c3ccc(C)cc3)C2)NC(=O)NC1C (centres undefined)	i	i	i	-5.8*	i	i	i	i	i
S=C(Nc1ccc(Cl)cc1)Nc1cccc2cnccc12	i	i	i	-5.2*	i	i	i	i	i
O=C(O)CCCC(=O)Nc1ccccc1C(=O)N1CCCC1	i	i	i	-5.5*	i	i	i	i	i
Cc1cc(SCC(=O)Nc2cccc(S(N)(=O)=O)c2)c(C)cc1Br	i	i	i	-9.8*	i	i	i	i	i
Cc1cc(/C=C2\SC(=S)NC2=O)c(C)n1-c1ccccc1	i	i	i	i	i	nt	nt	nt	nt
O=C(COC(=O)CCS(=O)(=O)c1ccc(Cl)cc1)NCCc1ccc(Cl)cc1Cl	i	i	i	i	i	nt	nt	nt	nt
CC1=C(C(=O)Nc2ccccc2)C(c2ccco2)C(C#N)=C(SCC(=O)OC(C)C)N1 (centres undefined)	i	i	i	-11*	i	i	i	i	i
CC(C)(C)n1cc(S(=O)(=O)c2ccccc2)[nH]c1=O	i	i	i	i	i	nt	nt	nt	nt
Cc1ccc(CNC(=O)CS(=O)Cc2nc(-c3ccccc3F)oc2C)cc1 (centres undefined)	i	i	i	i	i	nt	nt	nt	nt
Cc1ccc(-n2ncc3c2CC(C)(C)CC3NC(=O)CCN2CCCCC2=O)cc1 (centres undefined)	i	i	i	i	i	nt	nt	nt	nt
COc1cc(OC)cc(C(=O)NC(=S)Nc2ccc(NC(=O)c3ccco3)cc2)c1	i	i	i	-5.1*	i	i	i	i	i
O=C1CCCC2=C1Sc1ccccc1N2	i	i	i	-4.8*	i	i	i	i	i
CCOC(=O)N1CCC(N2CCN(c3cc(C)ccc3C)CC2)CC1	i	i	i	-8.8*	i	i	i	i	i
CN1CCN(C(=O)c2ccccc2Nc2ccc(SC(F)F)cc2)CC1	i	i	i	i	i	nt	nt	nt	nt
COc1ccccc1-c1nnc(SCc2nc3ccccc3s2)n1C	i	i	i	-5.8*	i	i	i	i	i
CCc1ccccc1NC(=O)COc1cccc(-n2cnnn2)c1	i	i	i	i	i	nt	nt	nt	nt
O=c1cc(C(F)(F)F)[nH]c2ccc(C(F)(F)F)cc12	i	i	i	-4.7*	i	i	i	i	i
CCc1ccc(S(=O)(=O)c2ccc(-n3nc(C)cc3N)cc2)cc1	i	i	i	i	i	nt	nt	nt	nt
SMILES	RGS4 pot	MrgX1 PAM	RGS4 inh	MrgX1 antagonist	MrgX1 ag	MrgX1 ant reconf	HEK293 Ca flux	HEK293 Ca counter	HEK293 Ca cntr2
O=C(NCc1ccc(Cl)cc1)C(=O)NCC(c1cccnc1)N1CCN(c2ccc(F)cc2)CC1 (centres undefined)	i	i	i	-4.7*	i	77%*	i	i	i
CCOc1ccc(C(C)=O)cc1CSc1nc2nc(C)cc(C)n2n1	i	i	i	-5.7*	i	69%*	i	i	i
COc1ccccc1NC(=O)Cc1noc(CSc2nnc(N)s2)n1	i	i	i	-7.7*	i	i	i	i	i
COc1ccc(Cc2cnc(N)s2)cc1	i	i	i	-12*	i	79%*	i	i	i
CCN(CC)S(=O)(=O)c1ccc(/C=C/C(=O)Nc2ccc(N3CCOCC3)cc2)cc1	i	i	i	i	i	nt	nt	nt	nt
O=C(CCc1ccccc1)NC1CCSC1=O (centres undefined)	i	i	i	-6.1*	i	i	i	i	i
CCN(C(=O)c1c(-c2ccccc2)noc1C)c1ccccc1	i	i	i	-4.6*	i	i	i	i	i
Cc1ccc(NCc2ccccc2F)cc1	i	i	i	-5.9*	i	i	i	i	i
Cc1cc(NC(=O)CSc2nc3c(c(-c4cccnc4)c2C#N)CCC3)no1	i	i	i	-5.3*	i	i	i	i	i
Cc1ccc(-c2nc(NC(=O)CSc3nnc4scc(-c5ccccc5)n34)ns2)cc1	i	i	i	i	i	nt	nt	nt	nt
O=C(CNC(=O)N1CC(=O)Nc2ccccc21)NCCc1ccc(Cl)cc1	i	i	i	i	i	nt	nt	nt	nt
Cc1ccccc1N(C(=O)CCC(=O)Nc1ccccn1)C(C(=O)NC(C)C)c1ccc(F)cc1 (centres undefined)	i	i	i	i	i	nt	nt	nt	nt
